Measurements pooled from the literature.
DHFR: Dihydrofolate reductase (DHFR, Homo sapiens, UniProt P00374)
Tmem97: Sigma intracellular receptor 2 (Tmem97, Rattus norvegicus, UniProt Q5U3Y7)

| SMILES | target | observed | action | method | concentration | measurement | result |
| --- | --- | --- | --- | --- | --- | --- | --- |
| COc1cccc(NC(=S)NN=Cc2ccc(N3CCCCC3)cc2)c1 | DHFR | enzyme activity | inhibitor | – | 500 µM | inhibition | 84.9% |
| COc1cc([C@@H]2c3cc4c(cc3[C@@H](O[C@@H]3O[C@@H]5CO[C@@H](C)O[C@H]5[C@H](O)[C@H]3O)[C@H]3COC(=O)[C@H]23)OCO4)cc(OC)c1O | DNA topoisomerase 2-alpha (TOP2A, Homo sapiens, UniProt P11388) | enzyme activity | inhibitor | – | 7.8 µM | inhibition | 89.5% |
| C[C@H]1c2nc3ccccc3c(-c3ccccc3)c2[C@H]2C[C@@H]1N(Cc1ccccc1)C[C@]2(C)O | Tmem97 | ligand displacement | – | radioligand | 1 µM | inhibition | 0% |
| O=[N+]([O-])c1ccc(NC(=S)NN=Cc2ccc(N3CCCCC3)cc2)cc1 | DHFR | enzyme activity | inhibitor | – | 500 µM | inhibition | 90.6% |
| CC(C)OC(=O)CNc1cccc(CN(Cc2ccc(-n3cccn3)cc2)S(=O)(=O)c2cccnc2)n1 | Rho-associated protein kinase 1 (ROCK1, Homo sapiens, UniProt Q13464) | enzyme activity | inhibitor | – | 10 µM | inhibition | ≥ 50% |
| CNc1ncc2c(/C=C/C(=O)N3CCC(OC)CC3)nn(Cc3cccc(C(F)(F)F)c3)c2n1 | Mitogen-activated protein kinase kinase kinase 8 (MAP3K8, Homo sapiens, UniProt P41279) | enzyme activity | inhibitor | radiometric | 1 µM | remaining activity | 112% |
| COc1ccc(CN2C[C@](C)(O)[C@@H]3C[C@H]2[C@@H](C)c2nc4ccccc4c(-c4ccccc4)c23)cc1 | Tmem97 | ligand displacement | – | radioligand | 1 µM | inhibition | 0% |
| C=CC(=O)N1CCC(COCC(=O)N2CCN(c3nc(-c4cnc(N)nc4C(F)F)nc(N4CCOC[C@@H]4C)n3)CC2)CC1 | Calcium/calmodulin-dependent protein kinase type II subunit alpha (CAMK2A, Homo sapiens, UniProt Q9UQM7) | binding | – | competition with immobilised ligand | 1 µM | remaining binding | 100% |
| Cc1ccc(NC(=S)NN=Cc2ccc(N3CCCCC3)cc2)cc1 | DHFR | enzyme activity | inhibitor | – | 500 µM | inhibition | 84.4% |
| COc1cc(-c2cncc3c2CN(C)Cc2cc(N4CCNCC4)ccc2-3)cc(OC)c1OC | MAPK/MAK/MRK overlapping kinase (MOK, Homo sapiens, UniProt Q9UQ07) | enzyme activity | inhibitor | – | 1 µM | remaining activity | 103% |
| Cc1cccc(C)c1NC(=S)NN=Cc1ccc(N2CCCCC2)cc1 | DHFR | enzyme activity | inhibitor | – | 500 µM | inhibition | 87.5% |
| Cc1cc([C@@H](C)Nc2ccccc2C(=O)O)c2nc(N3CCC(F)(F)CC3)c(C#N)c(=O)n2c1 | Serine/threonine-protein kinase PLK1 (PLK1, Homo sapiens, UniProt P53350) | binding | – | competition with immobilised ligand | 1 µM | remaining binding | 100% |
